From article PMC6558985 (Nature chemical biology, 2019) come the findings set out here.

Residue numbers refer to the chain shown, from its start. Where only a bound is given, the exact number is not on record here.

Broadly, the IC50 is the midpoint of a concentration-inhibition curve. Lower therefore signals greater potency.

The target of one test is T1, Dm-spastin (Drosophila melanogaster, UniProt Q8I0P1, DEL311-372).
T1 sequence (Q8I0P1 with tags, fused parts or gaps DEL311-372 limits assumed): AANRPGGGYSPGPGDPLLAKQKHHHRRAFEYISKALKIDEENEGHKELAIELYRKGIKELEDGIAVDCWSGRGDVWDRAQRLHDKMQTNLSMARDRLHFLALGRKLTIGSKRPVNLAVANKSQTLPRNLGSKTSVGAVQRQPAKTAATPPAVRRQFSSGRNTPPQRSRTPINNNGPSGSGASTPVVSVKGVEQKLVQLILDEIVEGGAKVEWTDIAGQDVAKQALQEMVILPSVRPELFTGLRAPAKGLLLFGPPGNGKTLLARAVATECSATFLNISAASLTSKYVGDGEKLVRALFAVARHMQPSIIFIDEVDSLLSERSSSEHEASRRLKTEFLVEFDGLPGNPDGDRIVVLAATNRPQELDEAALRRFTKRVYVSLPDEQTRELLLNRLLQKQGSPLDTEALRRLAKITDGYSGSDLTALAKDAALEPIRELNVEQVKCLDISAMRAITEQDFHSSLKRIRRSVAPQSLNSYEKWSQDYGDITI
Description: In vitro microtubule-severing assay. The class given is biochemical, D. melanogaster. The conditions noted are these: 2 µM inhibitor, 0.5 mM MgATP, 15 nM Dm-spastin.

The target of another test is T2, Dm-spastin WT (Drosophila melanogaster, UniProt Q8I0P1, DEL311-372).
T2 sequence (Q8I0P1 with tags, fused parts or gaps DEL311-372 limits assumed): T1 sequence (Q8I0P1 with tags, fused parts or gaps DEL311-372 limits assumed)
Nature of the test: Steady-state ATPase activity, NADH-coupled assay, Dm-spastin wildtype. The class given is biochemical, D. melanogaster. Summed up:
(§1)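 Recombinant Dm-spastin, wildtype or point mutants, assayed by steady-state ATPase with NADH-coupled read-out at 0.5 mM MgATP over a test-compound concentration series. Data were fit to a sigmoidal dose-response equation to give IC50, average ± s.d., n = 3. Separately, rates across ATP concentrations were fit to a cooperative Michaelis-Menten equation for kcat and K1/2.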

Test [1] concerns Dm-spastin, Hs-FIGL1, Hs-PCH2, Mm-VCP, Xl-katanin. Description: Screen of selected kinase inhibitors against five AAA proteins. The class given is biochemical. The conditions noted are these: 10 µM compound, 0.5 mM ATP. Put shortly: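 Five recombinant AAA proteins (Dm-spastin, Hs-FIGL1, Hs-PCH2, Mm-VCP, Xl-katanin) were screened for ATPase activity with each test compound at 10 µM and 0.5 mM MgATP. Activity is expressed as percent of the DMSO control, average of n = 2, binned in 10% steps.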

Another test has as its target T3, Hs-FIGL1 (Homo sapiens, UniProt Q6PIW4).
T3 sequence (Q6PIW4 288-674): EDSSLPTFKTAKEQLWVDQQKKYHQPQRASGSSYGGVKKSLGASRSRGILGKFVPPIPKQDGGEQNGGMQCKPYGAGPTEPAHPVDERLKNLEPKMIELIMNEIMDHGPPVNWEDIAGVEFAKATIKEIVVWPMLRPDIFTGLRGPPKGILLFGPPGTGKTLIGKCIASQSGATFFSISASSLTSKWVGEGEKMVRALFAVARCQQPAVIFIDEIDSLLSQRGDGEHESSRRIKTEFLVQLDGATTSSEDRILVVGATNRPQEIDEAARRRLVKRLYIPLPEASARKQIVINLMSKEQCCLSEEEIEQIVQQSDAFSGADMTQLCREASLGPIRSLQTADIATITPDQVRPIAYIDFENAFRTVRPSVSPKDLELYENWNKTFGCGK
Description: Steady-state ATPase activity, NADH-coupled assay, Hs-FIGL1. It counts as biochemical. The conditions noted are these: 10 µM compound, 0.5 mM MgATP. Summed up: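 Recombinant AAA protein constructs assayed by steady-state ATPase with NADH-coupled read-out at 0.5 mM MgATP, with test compound at 2 µM or 10 µM. Activity is reported as percent of steady-state ATPase activity, average ± s.d., n = 3.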

Another test has as its target T4, Dm-spastin N527T (Drosophila melanogaster, UniProt Q8I0P1, DEL311-372/N527T).
T4 sequence (Q8I0P1 with tags, fused parts or gaps DEL311-372/N527T limits assumed): T1 sequence (Q8I0P1 with tags, fused parts or gaps DEL311-372 limits assumed) with N257T
Nature of the test: Steady-state ATPase activity, NADH-coupled assay, Dm-spastin N527T. It counts as biochemical, D. melanogaster. Put shortly: as §1

The target of a further test is T5, Dm-spastin Q488V (Drosophila melanogaster, UniProt Q8I0P1, DEL311-372/Q488V).
T5 sequence (Q8I0P1 with tags, fused parts or gaps DEL311-372/Q488V limits assumed): T1 sequence (Q8I0P1 with tags, fused parts or gaps DEL311-372 limits assumed) with Q218V
Nature of the test: Steady-state ATPase activity, NADH-coupled assay, Dm-spastin Q488V. The class given is biochemical, D. melanogaster. Summed up:
as §1

For another test, the target named is T6, Dm-spastin N527C (Drosophila melanogaster, UniProt Q8I0P1, DEL311-372/N527C).
T6 sequence (Q8I0P1 with tags, fused parts or gaps DEL311-372/N527C limits assumed): T1 sequence (Q8I0P1 with tags, fused parts or gaps DEL311-372 limits assumed) with N257C
Description: Steady-state ATPase activity, NADH-coupled assay, Dm-spastin N527C. The class given is biochemical, D. melanogaster. Put shortly:
as §1

The next test has as its target T7, Dm-spastin S689A (Drosophila melanogaster, UniProt Q8I0P1, DEL311-372/S689A).
T7 sequence (Q8I0P1 with tags, fused parts or gaps DEL311-372/S689A limits assumed): T1 sequence (Q8I0P1 with tags, fused parts or gaps DEL311-372 limits assumed) with S419A
Nature of the test: Steady-state ATPase activity, NADH-coupled assay, Dm-spastin S689A. It counts as biochemical, D. melanogaster. Put shortly: as §1

The next test deals with T8, Dm-spastin T692A (Drosophila melanogaster, UniProt Q8I0P1, DEL311-372/T692A).
T8 sequence (Q8I0P1 with tags, fused parts or gaps DEL311-372/T692A limits assumed): T1 sequence (Q8I0P1 with tags, fused parts or gaps DEL311-372 limits assumed) with T422A
Nature of the test: Steady-state ATPase activity, NADH-coupled assay, Dm-spastin T692A. It counts as biochemical, D. melanogaster. Put shortly: as §1

A further test addresses T9, Hs-spastin (Homo sapiens, UniProt Q9UBP0).
T9 sequence (Q9UBP0 229-616): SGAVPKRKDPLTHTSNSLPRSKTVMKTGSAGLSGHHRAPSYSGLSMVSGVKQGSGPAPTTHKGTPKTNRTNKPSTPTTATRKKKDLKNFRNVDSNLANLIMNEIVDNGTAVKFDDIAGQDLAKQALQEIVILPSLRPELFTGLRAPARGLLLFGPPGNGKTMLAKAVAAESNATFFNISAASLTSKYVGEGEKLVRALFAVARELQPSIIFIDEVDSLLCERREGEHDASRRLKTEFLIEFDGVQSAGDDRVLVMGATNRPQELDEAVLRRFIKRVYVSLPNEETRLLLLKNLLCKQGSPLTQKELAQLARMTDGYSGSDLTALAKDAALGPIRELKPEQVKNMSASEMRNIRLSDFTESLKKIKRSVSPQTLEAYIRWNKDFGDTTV
Nature of the test: Steady-state ATPase activity, NADH-coupled assay, Hs-spastin wildtype. It counts as biochemical. Summed up: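 Recombinant human spastin purified from E. coli. Steady-state ATPase inhibition was measured over a test-compound concentration series at 1 mM ATP. IC50 reported as average ± s.d., n = 3.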

As for `C[C@@H]1CNCCN1c1nc(Nc2cc(C(C)(C)C)[nH]n2)c2ccccc2n1` [compound 5, (R)-N-(5-(tert-butyl)-1H-pyrazol-3-yl)-2-(2-methyl-piperazin-1-yl)quinazolin-4-amine], the Dm-spastin dependent microtubule-severing entry at Dm-spastin was “blocked”. Also, the IC50 on Dm-spastin WT was 106 ± 35 nM. Further, the “potency on Dm-spastin ATPase relative to compound 4 (more potent)” value on Dm-spastin WT (0.5 mM MgATP) is recorded as ~ 10 fold.
Turning to `N#CCc1ccc(Nc2nc(Nc3cc(C4CC4)[nH]n3)c3ccccc3n2)cc1` [compound 1, 2-(4-((4-((5-cyclopropyl-1H-pyrazol-3-yl)amino)quinazolin-2-yl)amino)phenyl)acetonitrile, reference compound], at Dm-spastin WT (10 µM compound, 0.5 mM MgATP), the “inhibition of the ATPase activity of Dm-spastin” value is listed as “substantially inhibited”. Also, the “potency of Dm-spastin inhibition (dose-dependent analysis)” value on Dm-spastin WT (0.5 mM MgATP, IC50 not determined) was “micromolar range”. The “inhibition of ATPase activity of at least one of five AAA proteins” value in test [1] is over 50%. Besides, the “inhibition of Hs-FIGL1 ATPase activity” value against Hs-FIGL1 is on record as “also inhibited Hs-FIGL1”.
Take `CN1CCN(c2nc(Nc3cc(-c4ccccc4)[nH]n3)c3ccccc3n2)CC1` [compound 4, 2-(4-methylpiperazin-1-yl)-N-(5-phenyl-1H-pyrazol-3-yl)quinazolin-4-amine]: the 50% inhibitory concentration (IC50) was over 30000 nM against Dm-spastin N527T; about 12500 nM against Dm-spastin Q488V; 2900 ± 500 nM on Dm-spastin N527C; 1000 ± 600 nM on Dm-spastin WT; 900 ± 200 nM against Dm-spastin S689A; 1500 ± 400 nM at Dm-spastin T692A. For the same compound, at Dm-spastin N527C (P-loop mutation), the “reduction of potency by N527C mutation relative to Dm-spastin WT” value is given as ~ 3 fold. The “selectivity for Dm-spastin over four other AAA proteins” value at Dm-spastin WT (2 µM (Fig. 2 legend; text says 10 µM), 0.5 mM MgATP) is recorded as “increased selectivity for Dm-spastin”. Also, the “effect on K1/2 of Dm-spastin across a range of ATP concentrations” value at Dm-spastin WT (MgATP 0.027 to 3 mM) is listed as “increases in K1/2 at higher compound concentrations”. For the same compound, the “effect on kcat of Dm-spastin across a range of ATP concentrations” value on Dm-spastin WT (MgATP 0.027 to 3 mM) is on record as “not substantial changes in kcat”. The “change of potency by S689A mutation relative to Dm-spastin WT” value on Dm-spastin S689A (sensor-II mutation) is given as “no substantial difference”. At Dm-spastin T692A (sensor-II mutation), the “reduction of potency by T692A mutation relative to Dm-spastin WT” value was ~ 2 fold.
`C[C@@H]1CNCCN1c1nc(Nc2cc(C(C)(C)C)[nH]n2)c2cc[nH]c2n1` [compound 6, (R)-N-(5-(tert-butyl)-1H-pyrazol-3-yl)-2-(2-methylpiperazin-1-yl)-7H-pyrrolo[2,3-d]pyrimidin-4-amine] showed a concentration for half-maximal inhibition (IC50) against Hs-spastin of 132 ± 55 nM. Also, the “improved potency on Hs-spastin with respect to compound 5” value at Hs-spastin (1 mM ATP) is reported as ~ 30 fold.
